Data taken from ChEMBL document CHEMBL4339200, “Structure-based Discovery of Phenyl (3-Phenylpyrrolidin-3-yl)sulfones as Selective, Orally Active RORγt Inverse Agonists” (ACS Med Chem Lett, 2019).
The source made the active and inactive calls. The calls are words filed in the database; no cut-off is given here.

What was measured:
[1] = AUC in Balb/c mouse at 10 mg/kg, po; type: ADME, organism-based; settings: in vivo
Summary of the method: (§1)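 Balb/c mice given a single intravenous dose of 2 mg/kg or an oral dose of 10 mg/kg. Plasma exposure was followed to derive Cmax, Tmax, AUC, t1/2, clearance, Vss and oral bioavailability (F).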

[2] = tested on: Mus musculus; assay: Protection against IL23-induced acanthosis C57BL/6 mouse model of psoriasis assessed as reduction in ear swelling at 10 to 50 mg/kg, po bid for 10 days treated 2 hrs prior to IL23 challenge every other day for 10 days measured on day 11; type: functional, organism-based
[3] = Volume of distribution at steady state in Balb/c mouse at 2 mg/kg, iv; type: ADME, organism-based; settings: in vivo, read-out: Vdss; summary of the method: as §1
[4] = biological target: Cytochrome P450 3A4 (Homo sapiens, UniProt P08684); assay: Inhibition of CYP3A4 (unknown origin); type: ADME
Sequence of Cytochrome P450 3A4 (P08684 whole entry): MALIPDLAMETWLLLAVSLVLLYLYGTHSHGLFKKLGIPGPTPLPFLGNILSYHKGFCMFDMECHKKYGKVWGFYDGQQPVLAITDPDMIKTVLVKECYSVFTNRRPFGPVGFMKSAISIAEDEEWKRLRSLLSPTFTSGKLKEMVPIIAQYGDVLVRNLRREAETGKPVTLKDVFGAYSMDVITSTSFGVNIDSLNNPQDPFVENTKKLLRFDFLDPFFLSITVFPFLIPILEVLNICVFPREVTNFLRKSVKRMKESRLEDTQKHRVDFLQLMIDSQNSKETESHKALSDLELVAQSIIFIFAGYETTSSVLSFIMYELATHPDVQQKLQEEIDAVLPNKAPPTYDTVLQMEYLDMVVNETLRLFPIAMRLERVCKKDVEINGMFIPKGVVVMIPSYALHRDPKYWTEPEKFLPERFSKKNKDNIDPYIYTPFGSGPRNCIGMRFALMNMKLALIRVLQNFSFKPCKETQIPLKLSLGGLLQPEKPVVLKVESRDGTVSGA

[5] = biological target: T1, Oxysterols receptor LXR-alpha (Homo sapiens, UniProt Q13133); assay: Agonist activity at LXRalpha (unknown origin) expressed in African green monkey CV1 cells; type: cell-based
T1 sequence (Q13133 whole entry): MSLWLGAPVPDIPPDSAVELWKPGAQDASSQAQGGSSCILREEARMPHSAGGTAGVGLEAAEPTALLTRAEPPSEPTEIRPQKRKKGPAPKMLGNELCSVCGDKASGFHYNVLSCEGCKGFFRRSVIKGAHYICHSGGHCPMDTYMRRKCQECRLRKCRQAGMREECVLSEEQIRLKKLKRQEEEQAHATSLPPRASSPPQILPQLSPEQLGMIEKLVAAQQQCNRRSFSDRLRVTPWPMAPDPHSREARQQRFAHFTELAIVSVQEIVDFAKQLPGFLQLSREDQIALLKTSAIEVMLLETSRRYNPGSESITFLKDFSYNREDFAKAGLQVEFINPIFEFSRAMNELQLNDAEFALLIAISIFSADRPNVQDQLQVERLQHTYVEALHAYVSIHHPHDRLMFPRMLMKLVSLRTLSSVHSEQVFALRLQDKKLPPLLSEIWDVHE

[6] = biological target: T2, Oxysterols receptor LXR-beta (Homo sapiens, UniProt P55055); assay: Agonist activity at LXRbeta (unknown origin) expressed in African green monkey CV1 cells; type: cell-based
T2 sequence (P55055 whole entry): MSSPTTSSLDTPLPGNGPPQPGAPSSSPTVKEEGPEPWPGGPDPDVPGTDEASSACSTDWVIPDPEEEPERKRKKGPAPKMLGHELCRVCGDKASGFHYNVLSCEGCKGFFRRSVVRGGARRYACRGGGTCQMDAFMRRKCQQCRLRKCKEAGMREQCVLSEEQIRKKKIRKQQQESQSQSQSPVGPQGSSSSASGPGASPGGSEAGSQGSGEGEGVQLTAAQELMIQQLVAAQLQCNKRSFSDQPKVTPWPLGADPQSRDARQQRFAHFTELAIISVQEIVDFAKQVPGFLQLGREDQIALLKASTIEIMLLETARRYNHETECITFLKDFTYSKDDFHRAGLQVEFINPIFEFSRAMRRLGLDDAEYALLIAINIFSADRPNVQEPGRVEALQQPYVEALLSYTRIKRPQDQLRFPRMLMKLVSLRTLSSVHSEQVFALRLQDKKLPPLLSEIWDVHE

[7] = biological target: Cytochrome P450 2C9 (Homo sapiens, UniProt P11712); assay: Inhibition of CYP2C9 (unknown origin); type: ADME
Sequence of Cytochrome P450 2C9 (P11712 whole entry): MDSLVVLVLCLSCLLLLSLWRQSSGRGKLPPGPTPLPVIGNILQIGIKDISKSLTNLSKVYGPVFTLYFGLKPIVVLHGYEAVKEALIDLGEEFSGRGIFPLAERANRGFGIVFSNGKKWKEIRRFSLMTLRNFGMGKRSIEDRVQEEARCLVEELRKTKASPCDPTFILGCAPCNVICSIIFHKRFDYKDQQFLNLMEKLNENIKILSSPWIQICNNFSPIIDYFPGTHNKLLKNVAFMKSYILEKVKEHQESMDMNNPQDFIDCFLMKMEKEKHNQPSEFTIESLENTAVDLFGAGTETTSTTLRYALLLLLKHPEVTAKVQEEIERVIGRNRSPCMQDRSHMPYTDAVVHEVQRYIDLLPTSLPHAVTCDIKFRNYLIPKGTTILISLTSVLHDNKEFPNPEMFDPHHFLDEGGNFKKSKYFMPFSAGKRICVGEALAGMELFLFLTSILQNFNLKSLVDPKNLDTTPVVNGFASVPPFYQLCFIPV

[8] = tested on: Mus musculus; assay: Inhibition of IL2/IL23-induced GM-CSF production in po bid dosed C57BL/6 mouse treated 30 mins prior to 24 hrs IL2 challenge followed by IL2/IL23 addition at 0,7 and 23 hrs measured after 7 hrs post last IL2/IL23 challenge; type: functional, organism-based
Summary of the method: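 Naive mice were challenged three times with IL-2 plus IL-23 (first at 0 and 7 h) and dosed orally bid at 5, 15 or 50 mg/kg. Serum cytokines were measured 7 h after the final IL-2/IL-23 administration. An anti-IL-23 antibody served as positive control.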

- AUC [1]: 36.6 µM·h
- Vd [3]: 3.4 L/kg
- IC50 [4]: > 20 µM
- EC50 [5]: > 7.5 µM
- EC50 [6]: > 7.5 µM
- IC50 [7]: > 20 µM
Structure (SMILES): O=C(O)[C@H]1CC[C@H](C(=O)N2CC[C@](c3ccc(C(F)(C(F)(F)F)C(F)(F)F)cc3)(S(=O)(=O)c3ccc(F)cc3)C2)CC1
- Activity [2]: Active
- inhibition [8]: Dose-dependent effect
